# According to PMC4153604 (European journal of medicinal chemistry, 2014):
# Experiments:
# Assay type in all cases: cell-based
# [1] = tested on: MIA PaCa-2 cells; assay: Apoptosis assay, AO/EB staining; conditions: 0.5, 1 and 2 µM, 48 h, 5% FBS
# Method in brief: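 MIA PaCa-2 cells (5 × 10^4 per chamber-slide well) exposed to test compound at 0.5, 1 and 2 µM for 48 h in medium with 5% FBS. Stained with AO/EB (10 µg/mL each) and imaged by fluorescence microscopy (x40, 480/30 nm excitation). Green intact nuclei scored as viable; orange-red, condensed nuclei as apoptotic. Images representative of triplicate experiments.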
# [2] = tested on: MIA PaCa-2 pancreatic cancer cells; assay: Cell viability, resazurin assay; conditions: 20 µM, 48 h, 5% FBS
# Method in brief: (§1)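 Cell lines were maintained at 37°C, 5% CO2 to about 80% confluence: BxPC-3 in RPMI 1640, MIA PaCa-2 in DMEM, each with 10% FBS and penicillin/streptomycin. Trypsinized cells were plated at 1 × 10^4/well in 5% FBS medium and treated with 0–20 µM for 48 h. Resazurin (0.02% in DPBS) was added; fluorescence (ex 560/em 590 nm) was read after 2 h. EC50 came from nonlinear regression.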
# [3] = tested on: BxPC-3 pancreatic cancer cells; assay: Cell viability, resazurin assay; conditions: 20 µM, 48 h, 5% FBS
# Method in brief: as §1
# [4] = listed as farnesylthiosalicylamide
compound,measurement,setting,value
"CC(C)=CCC/C(C)=C/CC/C(C)=C/CSC[C@H](NC(=O)CCCCCN1CCN(C)CC1)C(=O)NC1CCCCCCC1 [8e, L-((4-methylpiperazinyl)hexanoyl)-S-(trans, trans-farnesyl) cysteine cyclooctylamide]",mode of cell death (AO/EB staining),[1],signs of apoptosis were observed
"CC(C)=CCC/C(C)=C/CC/C(C)=C/CSc1ccccc1C(=O)O [FTS, S-t, t farnesylthiosalicylic acid]",effect on viability of the cells,[2]; listed as salirasib,ineffective
same,effect on viability of the cells,[3]; listed as salirasib,ineffective
"CC(C)=CCC/C(C)=C/CC/C(C)=C/CSc1ccccc1C(N)=O [FTSA, S-t, t farnesylthiosalicylic amide]",effect on viability of the cells,[2]; [4],ineffective
same,effect on viability of the cells,[3]; [4],ineffective
